pIC50: −log10 of the molar value. The source made the active and inactive calls. No cut-off for these calls is given here.
Legend:
Plasmodium falciparum [1] = assay: Antimalarial activity against chloroquine-sensitive Plasmodium falciparum NF54 infected in human erythrocytes assessed as inhibition of parasite growth at 2.5 to 10 uM after 72 hrs by Geimsa staining based light microscopic analysis; assay type: functional, organism-based
Plasmodium falciparum [2] = assay: Antimalarial activity against chloroquine-sensitive Plasmodium falciparum NF54 infected in human erythrocytes assessed as reduction of parasitemia level at 3 uM after 4 days by Geimsa staining based light microscopic analysis (reference value: 2.73 +/- 0.16%); assay type: functional; parameters: scale not given: the % may be the effect or the level left
Plasmodium falciparum [3] = assay: Antimalarial activity against chloroquine-sensitive Plasmodium falciparum NF54 infected in human erythrocytes assessed as reduction of parasitemia level at 3 uM after 3 days by Geimsa staining based light microscopic analysis (reference value: 2.55 +/- 0.21%); assay type: functional; parameters: scale not given: the % may be the effect or the level left
Plasmodium falciparum [4] = assay: Antimalarial activity against chloroquine-sensitive Plasmodium falciparum NF54 infected in human erythrocytes assessed as reduction of parasitemia level at 3 uM after 1 day by Geimsa staining based light microscopic analysis (reference value: 0.97 +/- 0.1%); assay type: functional; parameters: scale not given: the % may be the effect or the level left
Plasmodium falciparum [5] = assay: Antimalarial activity against chloroquine-sensitive Plasmodium falciparum NF54 infected in human erythrocytes assessed as inhibition of parasite growth after 72 hrs by Geimsa staining based light microscopic analysis; assay type: functional, organism-based; conditions: NF54, 72 h
Plasmodium falciparum [6] = assay: Antimalarial activity against chloroquine-sensitive Plasmodium falciparum NF54 infected in human erythrocytes assessed as reduction of parasitemia level at 3 uM after 2 days by Geimsa staining based light microscopic analysis (reference value: 1.21 +/- 0.12%); assay type: functional; parameters: scale not given: the % may be the effect or the level left
Plasmodium falciparum [7] = assay: Antimalarial activity against chloroquine-sensitive Plasmodium falciparum NF54 infected in human erythrocytes assessed as reduction of parasitemia level at 10 uM after 1 day by Geimsa staining based light microscopic analysis (reference value: 0.97 +/- 0.1%); assay type: functional; parameters: scale not given: the % may be the effect or the level left
Plasmodium falciparum [8] = assay: Antimalarial activity against chloroquine-sensitive Plasmodium falciparum NF54 infected in human erythrocytes assessed as reduction of parasitemia level at 10 uM after 4 days by Geimsa staining based light microscopic analysis (reference value: 2.73 +/- 0.16%); assay type: functional; parameters: scale not given: the % may be the effect or the level left
Plasmodium falciparum [9] = assay: Antimalarial activity against chloroquine-sensitive Plasmodium falciparum NF54 infected in human erythrocytes assessed as reduction of parasitemia level at 10 uM after 3 days by Geimsa staining based light microscopic analysis (reference value: 2.55 +/- 0.21%); assay type: functional; parameters: scale not given: the % may be the effect or the level left
Plasmodium falciparum [10] = assay: Antimalarial activity against chloroquine-sensitive Plasmodium falciparum NF54 infected in human erythrocytes assessed as reduction of parasitemia level at 10 uM after 2 days by Geimsa staining based light microscopic analysis (reference value: 1.21 +/- 0.12%); assay type: functional; parameters: scale not given: the % may be the effect or the level left
Plasmodium berghei [11] = assay: Antimalarial activity against […] Plasmodium berghei ANKA infected in C57BL/6 mouse assessed as clearance of parasite from blood of mouse at 25 mg/kg, ip administered 3 to 9 days post infection by Geimsa staining based microscopic analysis; assay type: functional, organism-based; parameters: dose 25 mg/kg
Method in brief: (§1)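 Infected C57BL/6 mice were followed over time for blood parasitemia and for survival, with a chloroquine-treated group as reference. Death from cerebral malaria and later death from anemia were recorded separately.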

Plasmodium falciparum [12] = assay: Antimalarial activity against chloroquine-sensitive Plasmodium falciparum NF54 infected in human erythrocytes assessed as reduction of parasitemia level at 0.032 uM after 2 days by Geimsa staining based light microscopic analysis (reference value: 1.21 +/- 0.12%); assay type: functional; parameters: scale not given: the % may be the effect or the level left
Plasmodium falciparum [13] = assay: Antimalarial activity against chloroquine-sensitive Plasmodium falciparum NF54 infected in human erythrocytes assessed as reduction of parasitemia level at 0.032 uM after 3 days by Geimsa staining based light microscopic analysis (reference value: 2.55 +/- 0.21%); assay type: functional; parameters: scale not given: the % may be the effect or the level left
Plasmodium falciparum [14] = assay: Antimalarial activity against chloroquine-sensitive Plasmodium falciparum NF54 infected in human erythrocytes assessed as reduction of parasitemia level at 0.032 uM after 4 days by Geimsa staining based light microscopic analysis (reference value: 2.73 +/- 0.16%); assay type: functional; parameters: scale not given: the % may be the effect or the level left
Plasmodium falciparum [15] = assay: Antimalarial activity against chloroquine-sensitive Plasmodium falciparum NF54 infected in human erythrocytes assessed as reduction of parasitemia level at 0.032 uM after 1 day by Geimsa staining based light microscopic analysis (reference value: 0.97 +/- 0.1%); assay type: functional; parameters: scale not given: the % may be the effect or the level left
Plasmodium falciparum [16] = assay: Antimalarial activity against chloroquine-sensitive Plasmodium falciparum NF54 infected in human erythrocytes assessed as reduction of parasitemia level at 20 uM after 2 days by Geimsa staining based light microscopic analysis (reference value: 1.21 +/- 0.12%); assay type: functional; parameters: scale not given: the % may be the effect or the level left
Plasmodium falciparum [17] = assay: Antimalarial activity against chloroquine-sensitive Plasmodium falciparum NF54 infected in human erythrocytes assessed as reduction of parasitemia level at 20 uM after 4 days by Geimsa staining based light microscopic analysis (reference value: 2.73 +/- 0.16%); assay type: functional; parameters: scale not given: the % may be the effect or the level left
Plasmodium falciparum [18] = assay: Antimalarial activity against chloroquine-sensitive Plasmodium falciparum NF54 infected in human erythrocytes assessed as reduction of parasitemia level at 20 uM after 1 day by Geimsa staining based light microscopic analysis (reference value: 0.97 +/- 0.1%); assay type: functional; parameters: scale not given: the % may be the effect or the level left
Mus musculus [19] = assay: Toxicity in […] Plasmodium berghei ANKA infected C57BL/6 mouse assessed as mortality with anemia at 80 mg/kg, ip administered 3 to 9 days post infection measured on day 10; assay type: organism-based; parameters: dose 80 mg/kg, route intraperitoneal; conditions: in vivo; method in brief: as §1
Plasmodium berghei [20] = assay: Antimalarial activity against […] Plasmodium berghei ANKA infected in C57BL/6 mouse assessed as protection against cerebral malaria at 80 mg/kg, ip administered 3 to 9 days post infection by Geimsa staining based microscopic analysis; assay type: functional, organism-based; parameters: dose 80 mg/kg; method in brief: as §1
Plasmodium berghei [21] = assay: Antimalarial activity against […] Plasmodium berghei ANKA infected in C57BL/6 mouse assessed as clearance of parasite from blood of mouse at 80 mg/kg, ip administered 3 to 9 days post infection by Geimsa staining based microscopic analysis; assay type: functional, organism-based; parameters: dose 80 mg/kg; method in brief: as §1
Plasmodium falciparum [22] = assay: Antimalarial activity against chloroquine-sensitive Plasmodium falciparum NF54 infected in human erythrocytes assessed as reduction of parasitemia level at 20 uM after 3 days by Geimsa staining based light microscopic analysis (reference value: 2.55 +/- 0.21%); assay type: functional; parameters: scale not given: the % may be the effect or the level left
Plasmodium berghei [23] = assay: Antimalarial activity against […] Plasmodium berghei ANKA infected in C57BL/6 mouse assessed as protection against cerebral malaria at 100 mg/kg, ip administered 3 to 9 days post infection by Geimsa staining based microscopic analysis; assay type: functional, organism-based; parameters: dose 100 mg/kg; method in brief: as §1
Mus musculus [24] = assay: Toxicity in […] Plasmodium berghei ANKA infected C57BL/6 mouse assessed as mortality with anemia at 100 mg/kg, ip administered 3 to 9 days post infection measured on day 10; assay type: organism-based; parameters: dose 100 mg/kg, route intraperitoneal; conditions: in vivo; method in brief: as §1
Plasmodium berghei [25] = assay: Antimalarial activity against […] Plasmodium berghei ANKA infected in C57BL/6 mouse assessed as clearance of parasite from blood of mouse at 100 mg/kg, ip administered 3 to 9 days post infection by Geimsa staining based microscopic analysis; assay type: functional, organism-based; parameters: dose 100 mg/kg; method in brief: as §1
Plasmodium berghei [26] = assay: Antimalarial activity against […] Plasmodium berghei ANKA infected in C57BL/6 mouse assessed as clearance of parasite from blood of mouse at 150 mg/kg, ip administered 3 to 9 days post infection measured on day 5 to 7 by Geimsa staining based microscopic analysis; assay type: functional, organism-based; parameters: dose 150 mg/kg; method in brief: as §1

Question: Which inhibition (Plasmodium falciparum [1]) does the source give for `Oc1c(-c2cc3nc4ncccc4nc3c3ccccc23)ccc2ccccc12` here?
Answer: inactive

Question: Which Activity (Plasmodium falciparum [2]) does the source give for `Oc1c(-c2cc3nc4ccccc4nc3c3ccccc23)ccc2ccccc12` here?
Answer: 0%

Question: And the Activity (Plasmodium falciparum [3])?
Answer: 0.02%

Question: What about the Activity (Plasmodium falciparum [4]) of the same compound?
Answer: 0.27%

Question: What about the pIC50 (Plasmodium falciparum [5]) of the same compound?
Answer: 6.06

Question: And the Activity (Plasmodium falciparum [6])?
Answer: 0.11%

Question: For `Oc1c(-c2cc3nc4cc(Cl)c(Cl)cc4nc3c3ccccc23)ccc2ccccc12`, which Activity (Plasmodium falciparum [2]) is on record?
Answer: 0%

Question: And the Activity (Plasmodium falciparum [3])?
Answer: 0%

Question: And the Activity (Plasmodium falciparum [4])?
Answer: 0.17%

Question: What about the pIC50 (Plasmodium falciparum [5]) of the same compound?
Answer: 6.29

Question: And the Activity (Plasmodium falciparum [6])?
Answer: 0.15%

Question: Which results are given for `O/N=C1/C=C(c2c(O)ccc3ccccc23)c2ccccc2/C1=N/O`?
Answer: Activity (Plasmodium falciparum [7]): 0.94%; pIC50 (Plasmodium falciparum [5]): 5.43; Activity (Plasmodium falciparum [8]): 0%; Activity (Plasmodium falciparum [9]): 0.04%; Activity (Plasmodium falciparum [10]): 0.2%

Question: With `CCN(CC)CCCC(C)Nc1ccnc2cc(Cl)ccc12` (stereo not drawn) [CHLOROQUINE] as the compound, how does the Activity (Plasmodium berghei [11]) read?
Answer: inactive

Question: What about the Activity (Plasmodium falciparum [12]) of the same compound?
Answer: 0%

Question: What about the Activity (Plasmodium falciparum [13]) of the same compound?
Answer: 0%

Question: And the Activity (Plasmodium falciparum [14])?
Answer: 0%

Question: What about the Activity (Plasmodium falciparum [15]) of the same compound?
Answer: 0.06%

Question: Which results are given for `Oc1ccc2ccccc2c1-c1cc2nc3ccccc3nc2c2ccccc12`?
Answer: Activity (Plasmodium falciparum [16]): 0.07%; Activity (Plasmodium falciparum [17]): 0%; Activity (Plasmodium falciparum [18]): 0.23%; Activity (Mus musculus [19]): Toxic; pIC50 (Plasmodium falciparum [5]): 5.39; Activity (Plasmodium berghei [20]): Active; Activity (Plasmodium berghei [21]): inactive; Activity (Plasmodium falciparum [22]): 0.02%

Question: With `Oc1ccc2ccccc2c1-c1cc2c(c3ccccc13)=NC1(CCCCC1)N=2` as the compound, how does the inhibition (Plasmodium falciparum [1]) read?
Answer: inactive

Question: For `Oc1c(-c2cc3nc4c(O)nc(S)nc4nc3c3ccccc23)ccc2ccccc12`, which inhibition (Plasmodium falciparum [1]) is on record?
Answer: inactive

Question: How did the Activity (Plasmodium berghei [23]) turn out when `Oc1ccc2ccccc2c1-c1cc2nc3cc(Cl)c(Cl)cc3nc2c2ccccc12` was run?
Answer: Active

Question: What about the Activity (Plasmodium falciparum [16]) of the same compound?
Answer: 0.01%

Question: What about the Activity (Plasmodium falciparum [17]) of the same compound?
Answer: 0%

Question: What about the Activity (Mus musculus [24]) of the same compound?
Answer: Toxic

Question: And the Activity (Plasmodium falciparum [18])?
Answer: 0.14%

Question: And the pIC50 (Plasmodium falciparum [5])?
Answer: 5.30

Question: What about the Activity (Plasmodium berghei [25]) of the same compound?
Answer: inactive

Question: And the Activity (Plasmodium falciparum [22])?
Answer: 0%

Question: Which Activity (Plasmodium berghei [23]) does the source give for `Oc1ccc2ccccc2c1-c1cc2nc3ncccc3nc2c2ccccc12` here?
Answer: Active

Question: What about the Activity (Plasmodium falciparum [16]) of the same compound?
Answer: 0%

Question: And the Activity (Plasmodium falciparum [17])?
Answer: 0%

Question: What about the Activity (Mus musculus [24]) of the same compound?
Answer: Toxic

Question: What about the Activity (Plasmodium falciparum [18]) of the same compound?
Answer: 0.04%

Question: And the pIC50 (Plasmodium falciparum [5])?
Answer: 5.28

Question: What about the Activity (Plasmodium berghei [25]) of the same compound?
Answer: inactive

Question: What about the Activity (Plasmodium falciparum [22]) of the same compound?
Answer: 0%

Question: Which inhibition (Plasmodium falciparum [1]) does the source give for `O=C(O)c1cnc2cc(-c3ccc4ccccc4c3O)c3ccccc3c2n1` here?
Answer: inactive

Question: `O=C(O)c1cnc2cc(-c3c(O)ccc4ccccc34)c3ccccc3c2n1` was tested. Which inhibition (Plasmodium falciparum [1]) did it give?
Answer: inactive

Question: Which inhibition (Plasmodium falciparum [1]) does the source give for `O=C1C=C(c2ccc3ccccc3c2O)c2ccccc2C1=O` here?
Answer: inactive

Question: What does the source list for `Oc1ccc2cc(Br)ccc2c1-c1cc2nc3ccccc3nc2c2ccc(Br)cc12`?
Answer: Activity (Plasmodium berghei [26]): Active; Activity (Plasmodium falciparum [7]): 0.14%; pIC50 (Plasmodium falciparum [5]): 6.19; Activity (Plasmodium falciparum [8]): 0%; Activity (Plasmodium falciparum [9]): 0%; Activity (Plasmodium falciparum [10]): 0.01%

Question: With `Nc1nnc2cc(-c3c(O)ccc4ccccc34)c3ccccc3c2n1` as the compound, how does the inhibition (Plasmodium falciparum [1]) read?
Answer: inactive

Question: How did the inhibition (Plasmodium falciparum [1]) turn out when `Oc1ccc2ccccc2c1-c1cc2nc3c(O)nc(S)nc3nc2c2ccccc12` was run?
Answer: inactive

Reference: ChEMBL document CHEMBL1800050, “A new class of phenazines with activity against a chloroquine resistant Plasmodium falciparum strain and antimicrobial activity” (J Med Chem, 2011)
